NSD2 HMT inh: blocks human histone methyltransferase NSD2; NSD2 peptide methylation, AlphaScreen, 120 min; 0.54% of 310,000 active; O96028; inhibition, % at 12.5 µM; in the data active = inhibition above about 50%
Casp6 inh: inhibitors of human caspase-6 | P55212 | purified caspase-6, Z-VEID-R110 cleavage fluorescence | inhibition, % at 12.5 µM | 0.53% of 350,000 active | AID 686996;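 active = mean inhibition across replicates at least about 35%, with every replicate also reaching that limit, limit read from the data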;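 also: 0% = median of neutral control wells and 100% = no fluorescence left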
Target sequence (P55212 24-179 limits assumed): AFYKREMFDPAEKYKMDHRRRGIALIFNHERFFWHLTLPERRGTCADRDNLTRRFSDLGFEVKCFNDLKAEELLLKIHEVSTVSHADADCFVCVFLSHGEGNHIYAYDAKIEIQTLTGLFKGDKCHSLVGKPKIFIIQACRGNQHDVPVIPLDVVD
Target sequence (P55212 194-293 limits assumed): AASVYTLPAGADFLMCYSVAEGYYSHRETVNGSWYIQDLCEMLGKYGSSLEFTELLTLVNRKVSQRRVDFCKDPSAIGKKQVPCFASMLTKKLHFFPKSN
TDP2 absorb: TDP2 (human) inhibition, absorbance primary screen. 0.34% of 370,000 active. AID 720702. recombinant TDP2, T5PNP hydrolysis, p-nitrophenol absorbance 415 nm. O95551. inhibition, % at 12.8 µM;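 active = inhibition above the mean of all tested compounds plus 3 SD, set per campaign, cut at about 25% in these data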;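 also: 0% = DMSO with enzyme and 100% = buffer with substrate but no TDP2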
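Incubation: 2 h at 37 °C; Test system: recombinant human TDP2; Quantity: enzyme 120 nM; Read-out basis: percent inhibition; Medium: 50 mM Tris-HCl pH 7.5 with Mg2+, KCl, DTT, BSA; Repeats: single replicate; Compound: 12.8 µM single point, 1% DMSO; Signal: epi absorbance; Reagent: 5 mM T5PNP chromogenic substrate; Benchmarks: no-enzyme high, DMSO-plus-enzyme low.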
UCH37 inh: blocks the human deubiquitinase UCH37 | Q9Y5K5 | purified proteasome/UCH37, Ub-AMC cleavage fluorescence | inhibition, % (test concentration not listed) | 0.33% of 330,000 active;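 active = mean inhibition over replicate wells above about 20%, limit read from the data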;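 also: 0% = compound-free wells with enzyme and 100% = wells lacking proteasome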
Target sequence (Q9Y5K5 whole entry, looked up): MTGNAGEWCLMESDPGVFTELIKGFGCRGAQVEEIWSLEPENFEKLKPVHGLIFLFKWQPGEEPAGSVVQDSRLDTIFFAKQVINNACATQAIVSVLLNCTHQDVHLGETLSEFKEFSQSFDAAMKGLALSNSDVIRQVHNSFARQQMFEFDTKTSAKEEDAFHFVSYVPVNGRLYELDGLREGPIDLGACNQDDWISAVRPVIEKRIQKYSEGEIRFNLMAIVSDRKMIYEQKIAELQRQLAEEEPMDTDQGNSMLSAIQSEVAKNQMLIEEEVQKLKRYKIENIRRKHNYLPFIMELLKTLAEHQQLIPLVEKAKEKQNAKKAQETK
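assay system = human UCH37 enzyme supplied as purified proteasome complex | amount = proteasome at 0.15 nM in the dispensed enzyme solution | schedule = 30 min compound-proteasome preincubation then 25 min substrate reaction, room temperature | measured by = fluorescence, ex 355 nm, em 460 nm | benchmarks = no-proteasome wells (full inhibition) and compound-free wells (no inhibition)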
LEDGF integ inh: blocks HIV-1 LEDGF/p75-dependent DNA integration. AID 743269. TR-FRET IN-LEDGF/p75 DNA integration, Eu/Cy5. 0.64% of 370,000 active. inhibition, % at 3.7 µM;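 active = inhibition above the screen-wide mean plus 3 SD, cut at about 13% in these data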;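 also: signal is the Cy5 over europium emission ratio at 671 and 618 nm; 0% = plate median of compound wells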
* marks the source's active call; other numbers are inactive results; ! = not active in a repeat. An excerpt weighted towards active compounds, which were near 1.3% of everything screened.

For C#CNC(=O)C1(CC=C)CCNCC1 the results were Casp6 inh -6, TDP2 absorb 4, UCH37 inh 32* and LEDGF integ inh 0.
Cc1c(NS(=O)(=O)c2cc(C(=O)NCCN(C)C)ccc2Cl)c(=O)n(-c2ccccc2)n1C was read as NSD2 HMT inh -1, Casp6 inh 42*, TDP2 absorb -14, UCH37 inh 0 and LEDGF integ inh 5.
`CCCCn1c2nc3ccccc3nc2c2c(=N)oc(C)nc21` gave NSD2 HMT inh 5, Casp6 inh -2, TDP2 absorb -4, UCH37 inh -175 and LEDGF integ inh -2.
CC1=C/C(=C\c2ccc(Br)o2)C(=O)O1 was read as NSD2 HMT inh 98*, Casp6 inh 83*, TDP2 absorb -3, UCH37 inh 2 and LEDGF integ inh 11.
CCCc1cc(C(=O)NN=Cc2ccc(C)o2)c2ccccc2n1 was read as UCH37 inh 9.
For Cc1ccc(S(=O)(=O)N=C(CN2CCCCC2)N2CCOCC2)cc1 the results were UCH37 inh 3.
COC(=O)CCC/C=C1/SCC(NC(=O)c2ccccc2)C1=NO (configuration not stated) was read as UCH37 inh 0.
`CC1CN(Cc2c(O)ccc3c2oc(=O)c2ccccc23)CC(C)O1` (configuration not stated) gave NSD2 HMT inh 98*, Casp6 inh 12, TDP2 absorb 0, UCH37 inh -12 and LEDGF integ inh 5.
`O=C(NC1CC1)c1c(O)c2ccccc2[nH]c1=O` gave NSD2 HMT inh 0, Casp6 inh 45*, TDP2 absorb -3, UCH37 inh 1 and LEDGF integ inh -1.
`O=C(Nc1cccnc1Cl)c1ccc(=O)oc1` gave NSD2 HMT inh 6, Casp6 inh 54*, TDP2 absorb 15, UCH37 inh -9 and LEDGF integ inh 11.
Screening COC/C=C/C1=CC2=CC(=O)C(C)(OC(=O)C3CCCC3)C(=O)C2=CO1 (configuration not stated) returned Casp6 inh 36*, TDP2 absorb 0, UCH37 inh 1 and LEDGF integ inh 64*.
Screening Cc1cc(C)nc(NN=Cc2cc3c(cc2[N+](=O)[O-])OCO3)n1 returned UCH37 inh 5.
Screening COc1ccc(S(=O)(=O)N2CCC(C(=O)NCCC3=CCCCC3)CC2)cc1C returned NSD2 HMT inh -5, Casp6 inh -4, TDP2 absorb -3, UCH37 inh 22* and LEDGF integ inh -1.
Screening CC(C)(C)N1C(=O)[C@H]2[C@@H](c3ccc(Br)cc3)N3C(=O)N(c4cccc(Br)c4)C(=O)[C@@]3(Cc3ccccc3)[C@H]2C1=O returned UCH37 inh 1.
Screening Cc1ccc(S(=O)(=O)/N=C2/NC(=O)/C(=C\c3ccco3)S2)cc1 returned NSD2 HMT inh 17, TDP2 absorb 4 and LEDGF integ inh 8.
Screening O=C(O)c1ccc(N=Nc2c(O)[nH]c3ccc(Br)cc23)cc1 returned NSD2 HMT inh 4, Casp6 inh -1, TDP2 absorb -1 and LEDGF integ inh 7.
CC(=NNC(=O)CNc1cccc(C)c1)c1ccc(Br)s1 was read as UCH37 inh 3.
Screening O=C(C[n+]1cccc(C(=O)NN=Cc2ccc(Br)cc2)c1)c1ccccc1 returned UCH37 inh 8.
`CC(=NNS(=O)(=O)c1ccc(C)c([N+](=O)[O-])c1)c1cc2ccccc2o1` gave UCH37 inh 7.
For N=C1CCC(=N)c2c1c(O)c1ccccc1c2O the results were NSD2 HMT inh 66*.
`CC(N)C(=O)NC(C(=O)NC(C)C(=O)Nc1cccc2ccccc12)C(C)C` (configuration not stated) gave Casp6 inh 45*, TDP2 absorb 7 and LEDGF integ inh 4.
CCOc1cccc(C=NNC(=O)c2cc(C3CC3)[nH]n2)c1O was read as UCH37 inh 1.
Screening O=C(O)/C=C/C(=O)Nc1ccc(C2(c3ccc(NC(=O)/C=C/C(=O)O)cc3)c3ccccc3-c3ccccc32)cc1 returned NSD2 HMT inh 6, Casp6 inh 47*, TDP2 absorb -1, UCH37 inh 0 and LEDGF integ inh -3.
Screening O=C(Nc1cc([N+](=O)[O-])ccc1O)c1ccc2c(c1)C(=O)N(Cc1ccco1)C2=O returned NSD2 HMT inh 8, Casp6 inh 42*, TDP2 absorb -8, UCH37 inh 10 and LEDGF integ inh 4.
CN1/C(=C\C=NNC(=O)c2ccc(O)cc2)C(C)(C)c2ccccc21 was read as UCH37 inh 0.
For O=C(CC(=NO)c1ccccc1O)C(F)F the results were UCH37 inh 5.
Screening COc1ccc(NC(=O)CC(C)=NNC(=O)C(=O)Nc2cccc(Cl)c2C)c(OC)c1 returned UCH37 inh -1.
Screening Cc1cc(C)cc(NC(=O)CSc2nnc(CN3CCOCC3)n2C)c1 returned NSD2 HMT inh -3, TDP2 absorb 4, UCH37 inh 5 and LEDGF integ inh 5.
Screening COc1ccc2cc3[n+](cc2c1O)CCc1cc2c(cc1-3)OCO2 returned Casp6 inh 27, TDP2 absorb 24 and LEDGF integ inh 27*.
For COc1cccc(-n2c(C)cc(/C=C3/C(=N)N4C(=NC3=O)SN=C4S(C)(=O)=O)c2C)c1 the results were NSD2 HMT inh 9, Casp6 inh 43*, TDP2 absorb -7, UCH37 inh -8 and LEDGF integ inh 2.
CC(=O)c1ccccc1NS(=O)(=O)c1cccc2nsnc12 was read as NSD2 HMT inh 2, Casp6 inh 56*, TDP2 absorb -17, UCH37 inh 3 and LEDGF integ inh 2.
Screening O=C(O)c1cc(N=Nc2c(O)ccc3ccccc23)cc(C(=O)O)c1 returned NSD2 HMT inh 13, Casp6 inh 10, TDP2 absorb -1, UCH37 inh 26* and LEDGF integ inh 6.
For COc1cc(CNCCNC(=O)c2cccs2)cc(OC)c1OC the results were NSD2 HMT inh -4, Casp6 inh -3, TDP2 absorb 28*, UCH37 inh 0 and LEDGF integ inh 0.
Screening O=C(/C=C/c1ccco1)N1CCCC(c2ccccc2)C1 (configuration not stated) returned NSD2 HMT inh 2, Casp6 inh -3, TDP2 absorb -7, UCH37 inh 26* and LEDGF integ inh -3.
For O=C(CN1CCOCC1)NCCc1ccccc1 the results were NSD2 HMT inh -1, Casp6 inh 2, TDP2 absorb 8, UCH37 inh 4 and LEDGF integ inh 2.

Screens deposited in PubChem BioAssay by several laboratories.
